Reference: article PMC3304100 (Molecular Pharmaceutics, 2011)

Assays:
hPepT1 = target: T1, hPepT1 (Homo sapiens, UniProt P46059); assay: Uptake in hPepT1 transfected vs non-transfected HeLa cells; assay type: cell-based; details: 1mM, pH 6.0, 45 min, 37°C, n=3
T1 sequence (P46059 1-708): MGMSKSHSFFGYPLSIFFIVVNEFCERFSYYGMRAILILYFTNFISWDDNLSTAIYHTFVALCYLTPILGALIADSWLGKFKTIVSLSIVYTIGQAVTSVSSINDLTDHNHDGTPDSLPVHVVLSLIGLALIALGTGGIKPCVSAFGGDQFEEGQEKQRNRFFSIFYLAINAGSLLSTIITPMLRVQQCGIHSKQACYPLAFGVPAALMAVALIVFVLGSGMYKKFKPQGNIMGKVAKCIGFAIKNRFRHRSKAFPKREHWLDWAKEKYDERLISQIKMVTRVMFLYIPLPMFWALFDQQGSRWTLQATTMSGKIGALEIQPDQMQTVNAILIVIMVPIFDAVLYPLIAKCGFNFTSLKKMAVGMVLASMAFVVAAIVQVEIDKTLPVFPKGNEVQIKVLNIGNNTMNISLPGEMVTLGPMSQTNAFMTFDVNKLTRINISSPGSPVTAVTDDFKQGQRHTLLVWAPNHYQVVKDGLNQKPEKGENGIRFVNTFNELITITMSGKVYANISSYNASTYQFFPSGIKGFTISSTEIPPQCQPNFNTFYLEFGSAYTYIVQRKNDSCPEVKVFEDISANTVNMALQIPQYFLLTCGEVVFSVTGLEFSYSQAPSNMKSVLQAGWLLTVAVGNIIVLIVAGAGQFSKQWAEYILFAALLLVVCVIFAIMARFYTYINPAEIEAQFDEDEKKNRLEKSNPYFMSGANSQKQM
Outline: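 HeLa cells transduced with hPepT1-carrying adenovirus and used two days post-infection; non-transfected HeLa cells served as control. Cells were washed with pH 6.0 uptake buffer, then exposed to test compound (1mM) in uptake buffer at 37°C for 45 min and washed ice-cold. They were extracted in methanol:water (50:50) for 1 h at room temperature, and the supernatant was filtered and quantified by LC-MS. Sample protein was measured by DC assay against a BSA standard.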

[1] = cited from earlier work
rat gut wall = assay: In situ single-pass intestinal perfusion in rats; assay type: in vivo; details: pH 5.5, n=4, metoprolol co-perfused as reference
Outline: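 Fasted (12–18 h) male Wistar rats (250–280 g), ketamine-xylazine im. ~10 cm jejunal, mid-intestinal or ileal segment cannulated and perfused at 0.18 ml/min with pH 5.5 MES buffer, 290 mosm/l, containing phenol red and metoprolol. Drug concentration = highest oral dose/250 ml. After 1 h to steady state, outlet sampled every 10 min for 1 h; HPLC. Peff by plug-flow model, water-flux corrected, R 0.2 cm.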

Row | Structure (SMILES) | Uptake in HeLa/hPepT1 cells compared to non-transfected HeLa cells (hPepT1) | Absolute oral availability [1] | Effective permeability (Peff), in words (rat gut wall)
1 | CC(C)[C@H](N)C(=O)OCCOCn1cnc2c(=O)[nH]c(N)nc21 [Valacyclovir] | ~ 5 fold | – | –
2 | CC(=O)N[C@H]1[C@H]([C@H](O)[C@H](O)CO)OC(C(=O)O)=C[C@@H]1N=C(N)N [Zanamivir] | – | approximately 2% | absolutely no permeability
